Experimental data published in ChEMBL document CHEMBL4190220, “Withanolides from Aeroponically Grown Physalis peruviana and Their Selective Cytotoxicity to Prostate Cancer and Renal Carcinoma Cells” (J Nat Prod, 2017).
pIC50: −log10 of the molar value.

How the values were obtained:
SK-MEL-28 = assay: Cytotoxicity against human SK-MEL-28 cells assessed as reduction in cell viability after 72 hrs by CellTiter96 AQueous one solution cell proliferation assay; format: functional, cell-based; settings: SK-MEL-28, 72 h
In short: (§1)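 MTS viability in DMEM with 5% fetal calf serum, 2.0 mM L-glutamine, nonessential amino acids, 1.0 mM pyruvate, penicillin/streptomycin, 10 mM HEPES and 2-mercaptoethanol. 5000 cells were grown overnight at 37 °C. Serial DMSO dilutions went into triplicate wells for 72 h. MTS absorbance was read at 490 nm after 2 h. IC50 ± SD from at least three independent dose–response experiments.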

CWR22R = assay: Cytotoxicity against human 22Rv1 cells assessed as reduction in cell viability after 72 hrs by CellTiter96 AQueous one solution cell proliferation assay; format: functional, cell-based; settings: 22Rv1, 72 h
In short: (§2)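 MTS viability in RPMI with 5% fetal calf serum, 2.0 mM L-glutamine, nonessential amino acids, 1.0 mM pyruvate, penicillin/streptomycin, 10 mM HEPES and 2-mercaptoethanol. Cells were seeded at 10 000 (LNCaP) or 5000 (others) and grown overnight at 37 °C. Serial dilutions in DMSO went into triplicate wells for 72 h. MTS was read at 490 nm after 2 h. IC50 ± SD from dose–response curves, at least three independent experiments.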

ACHN = assay: Cytotoxicity against human ACHN cells assessed as reduction in cell viability after 72 hrs by CellTiter96 AQueous one solution cell proliferation assay; format: functional, cell-based; in short: as §2
M14 = assay: Cytotoxicity against human M14 cells assessed as reduction in cell viability after 72 hrs by CellTiter96 AQueous one solution cell proliferation assay; format: functional, cell-based; settings: M14, 72 h; in short: as §1
HFF = assay: Cytotoxicity against HFF cells assessed as reduction in cell viability after 72 hrs by CellTiter96 AQueous one solution cell proliferation assay; format: cell-based; settings: Homo sapiens; in short: as §2
LNCaP = assay: Cytotoxicity against human LNCAP cells assessed as reduction in cell viability after 72 hrs by CellTiter96 AQueous one solution cell proliferation assay; format: functional, cell-based; in short: as §2

## CO[C@H]1C=CC(=O)[C@]2(C)[C@H]3CC[C@]4(C)[C@](O)([C@@](C)(O)[C@H]5CC(C)=C(C)C(=O)O5)CC[C@@]4(O)[C@@H]3C[C@H]3O[C@]132
SK-MEL-28
  pIC50: < 5.70
CWR22R
  pIC50: 6.62
ACHN
  pIC50: < 5.70
M14
  pIC50: < 5.70
HFF
  pIC50: < 5.70
LNCaP
  pIC50: 6.48

## C[C@H]1C[C@H]([C@](C)(O)[C@]2(O)CC[C@@]3(O)[C@@H]4C[C@H]5O[C@]56CC=CC(=O)[C@]6(C)[C@H]4CC[C@]23C)OC(=O)[C@@H]1C
SK-MEL-28
  pIC50: < 5.70
CWR22R
  pIC50: 6.68
ACHN
  pIC50: < 5.70
M14
  pIC50: < 5.70
HFF
  pIC50: < 5.70
LNCaP
  pIC50: 6.54

## CC1=C(C)C(=O)O[C@@H]([C@](C)(O)[C@]2(O)CC[C@@]3(O)[C@@H]4[C@@H](O)[C@H]5O[C@]56CC=CC(=O)[C@]6(C)[C@H]4CC[C@]23C)C1
SK-MEL-28
  pIC50: < 5.70
CWR22R
  pIC50: 6.59
ACHN
  pIC50: < 5.70
M14
  pIC50: < 5.70
HFF
  pIC50: < 5.70
LNCaP
  pIC50: 6.48

## CC1=C(C)C(=O)O[C@@H]([C@](C)(O)[C@]2(O)CC[C@@]3(O)[C@@H]4[C@@H](O)C=C5CC=CC(=O)[C@]5(C)[C@H]4CC[C@]23C)C1
SK-MEL-28
  pIC50: < 5.70
CWR22R
  pIC50: 6.25
ACHN
  pIC50: < 5.70
M14
  pIC50: < 5.70
HFF
  pIC50: < 5.70
LNCaP
  pIC50: 6.48

## CC1=C(C)C(=O)O[C@@H]([C@](C)(O)[C@]2(O)CC[C@@]3(O)[C@@H]4C[C@H]5O[C@]56CC=CC(=O)[C@]6(C)[C@H]4CC[C@]23C)C1 [WITHANOLIDE E]
SK-MEL-28
  pIC50: < 5.70
CWR22R
  pIC50: 7.15
ACHN
  pIC50: 6.34
M14
  pIC50: < 5.70
HFF
  pIC50: < 5.70
LNCaP
  pIC50: 7.22

## CC1=C(C)C(=O)O[C@@H]([C@](C)(O)[C@]2(O)CC[C@@]3(O)[C@@H]4[C@@H](O)C=C5C=CCC(=O)[C@]5(C)[C@H]4CC[C@]23C)C1
SK-MEL-28
  pIC50: < 5.70
CWR22R
  pIC50: 6.00
ACHN
  pIC50: < 5.70
M14
  pIC50: < 5.70
HFF
  pIC50: < 5.70
LNCaP
  pIC50: 6.03

## CC1=C(CO)C[C@H]([C@](C)(O)[C@]2(O)CC[C@@]3(O)[C@@H]4CC=C5CC=CC(=O)[C@]5(C)[C@H]4CC[C@]23C)OC1=O
SK-MEL-28
  pIC50: < 5.70
CWR22R
  pIC50: 6.68
ACHN
  pIC50: < 5.70
M14
  pIC50: < 5.70
HFF
  pIC50: < 5.70
LNCaP
  pIC50: 6.62
